Test results published in ChEMBL document CHEMBL4002610, “Design, synthesis and biological activity evaluation of novel 2,6-difluorobenzamide derivatives through FtsZ inhibition” (2017).
≈ marks a conversion by molar mass, not a printed value. Calls of active or inactive are those of the source. The calls are words filed in the database; no cut-off is given here.

target: T1, Cell division protein FtsZ (Staphylococcus aureus) (UniProt P0A031); assay: Inhibition of FtsZ in Staphylococcus aureus ATCC 25923 assessed as decrease in cell division by measuring lowest compound concentration at which bacterial ballooning is observed after 5 hrs by phase-contrast light microscopy; conditions: not given
T1 sequence (whole entry): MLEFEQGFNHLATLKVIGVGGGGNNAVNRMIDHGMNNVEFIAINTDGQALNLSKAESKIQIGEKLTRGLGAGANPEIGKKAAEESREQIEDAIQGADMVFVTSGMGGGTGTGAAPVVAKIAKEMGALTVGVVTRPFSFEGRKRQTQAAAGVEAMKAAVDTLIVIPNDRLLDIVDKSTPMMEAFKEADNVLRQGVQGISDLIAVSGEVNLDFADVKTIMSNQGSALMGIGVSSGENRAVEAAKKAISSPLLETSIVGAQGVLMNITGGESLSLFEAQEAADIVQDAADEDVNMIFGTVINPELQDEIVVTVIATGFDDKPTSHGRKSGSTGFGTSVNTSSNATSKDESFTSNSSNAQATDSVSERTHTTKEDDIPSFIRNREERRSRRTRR
How it was run: (§1)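 Cell division inhibition scored by cell morphology under phase-contrast light microscopy. B. subtilis ATCC9372, E. coli ATCC25922 and S. aureus ATCC25923 were exposed to compound. The lowest concentration giving filamentation (B. subtilis, E. coli) or ballooning (S. aureus) was recorded as the cell division inhibitory concentration.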

SMILES	INH [µg/mL]
CCOC(=O)COc1ccc(F)c(C(N)=O)c1F	64
CC(C)Oc1ccc(F)c(C(N)=O)c1F	128
NC(=O)c1c(F)ccc(OCCCCl)c1F	32
NC(=O)c1c(F)ccc(OCc2nc3cc([N+](=O)[O-])ccc3[nH]2)c1F	128
NC(=O)c1c(F)ccc(OCCCCCCn2cnc3ccccc32)c1F	128
NC(=O)c1c(F)ccc(OCCCn2cnc3ccccc32)c1F	256
NC(=O)c1c(F)ccc(OCCCCn2cnc3cc([N+](=O)[O-])ccc32)c1F	512
NC(=O)c1c(F)ccc(OCCCCCCl)c1F	16

test system: Bacillus subtilis; assay: Inhibition of FtsZ in Bacillus subtilis ATCC 9372 assessed as decrease in cell division by measuring lowest compound concentration at which bacterial filamentation is observed after 5 hrs by phase-contrast light microscopy; conditions: not given; how it was run: as §1

SMILES	INH [µg/mL]
CCOC(=O)COc1ccc(F)c(C(N)=O)c1F	32
CC(C)Oc1ccc(F)c(C(N)=O)c1F	128
NC(=O)c1c(F)ccc(OCCCCl)c1F	16
NC(=O)c1c(F)ccc(OCc2nc3cc([N+](=O)[O-])ccc3[nH]2)c1F	64
NC(=O)c1c(F)ccc(OCCCCCCn2cnc3ccccc32)c1F	128
NC(=O)c1c(F)ccc(OCCCn2cnc3ccccc32)c1F	512
NC(=O)c1c(F)ccc(OCCCCCCl)c1F	2

test system: Pseudomonas aeruginosa; assay: Antibacterial activity against Pseudomonas aeruginosa ATCC 27853 after 24 hrs by broth microdilution method; format: functional; conditions: ATCC 27853, 24 h
How it was run: (§2)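 MIC by standard broth microdilution per NCCLS guidance. Strain panel: B. subtilis ATCC9372 and S. aureus ATCC25923 as standard susceptible strains, S. aureus ATCC29213 as […], S. pyogenes PS as penicillin-susceptible, S. pneumoniae ATCC49619 as standard susceptible, alongside Gram-negative strains.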

SMILES	MIC [µg/mL]
CCOC(=O)COc1ccc(F)c(C(N)=O)c1F	128 (≈ 494 µM)
CC(C)Oc1ccc(F)c(C(N)=O)c1F	128 (≈ 595 µM)
NC(=O)c1c(F)ccc(OCCCCl)c1F	128 (≈ 513 µM)
NC(=O)c1c(F)ccc(OCc2nc3cc([N+](=O)[O-])ccc3[nH]2)c1F	256 (≈ 735 µM)
NC(=O)c1c(F)ccc(OCCCCCCn2cnc3ccccc32)c1F	512 (≈ 1370 µM)
NC(=O)c1c(F)ccc(OCCCn2cnc3ccccc32)c1F	512 (≈ 1550 µM)
NC(=O)c1c(F)ccc(OCCCCn2cnc3cc([N+](=O)[O-])ccc32)c1F	512 (≈ 1310 µM)
NC(=O)c1c(F)ccc(OCCCCCCl)c1F	128 (≈ 461 µM)

test system: Bacillus subtilis; assay: Antibacterial activity against Bacillus subtilis ATCC 9372 after 24 hrs by broth microdilution method; format: functional; conditions: ATCC 9372, 24 h; how it was run: as §2

SMILES	MIC [µg/mL]
CCOC(=O)COc1ccc(F)c(C(N)=O)c1F	64 (≈ 247 µM)
CC(C)Oc1ccc(F)c(C(N)=O)c1F	256 (≈ 1190 µM)
NC(=O)c1c(F)ccc(OCCCCl)c1F	32 (≈ 128 µM)
NC(=O)c1c(F)ccc(OCc2nc3cc([N+](=O)[O-])ccc3[nH]2)c1F	64 (≈ 184 µM)
NC(=O)c1c(F)ccc(OCCCCCCn2cnc3ccccc32)c1F	256 (≈ 686 µM)
NC(=O)c1c(F)ccc(OCCCn2cnc3ccccc32)c1F	1020 (≈ 3090 µM)
NC(=O)c1c(F)ccc(OCCCCn2cnc3cc([N+](=O)[O-])ccc32)c1F	64 (≈ 164 µM)
NC(=O)c1c(F)ccc(OCCCCCCl)c1F	4 (≈ 14.4 µM)

test system: Streptococcus pneumoniae; assay: Antibacterial activity against Streptococcus pneumoniae ATCC 49619 after 24 hrs by broth microdilution method; format: functional; conditions: ATCC 49619, 24 h; how it was run: as §2

SMILES	MIC [µg/mL]
CCOC(=O)COc1ccc(F)c(C(N)=O)c1F	128 (≈ 494 µM)
CC(C)Oc1ccc(F)c(C(N)=O)c1F	128 (≈ 595 µM)
NC(=O)c1c(F)ccc(OCCCCl)c1F	> 128
NC(=O)c1c(F)ccc(OCc2nc3cc([N+](=O)[O-])ccc3[nH]2)c1F	256 (≈ 735 µM)
NC(=O)c1c(F)ccc(OCCCCCCn2cnc3ccccc32)c1F	256 (≈ 686 µM)
NC(=O)c1c(F)ccc(OCCCn2cnc3ccccc32)c1F	512 (≈ 1550 µM)
NC(=O)c1c(F)ccc(OCCCCn2cnc3cc([N+](=O)[O-])ccc32)c1F	128 (≈ 328 µM)
NC(=O)c1c(F)ccc(OCCCCCCl)c1F	128 (≈ 461 µM)

test system: Escherichia coli ATCC 25922; assay: Inhibition of FtsZ in Escherichia coli ATCC 25922 assessed as decrease in cell division by measuring lowest compound concentration at which bacterial filamentation is observed after 5 hrs by phase-contrast light microscopy; conditions: not given; how it was run: as §1

SMILES	INH [µg/mL]
CCOC(=O)COc1ccc(F)c(C(N)=O)c1F	64
CC(C)Oc1ccc(F)c(C(N)=O)c1F	64
NC(=O)c1c(F)ccc(OCCCCl)c1F	64
NC(=O)c1c(F)ccc(OCc2nc3cc([N+](=O)[O-])ccc3[nH]2)c1F	128
NC(=O)c1c(F)ccc(OCCCCCCn2cnc3ccccc32)c1F	256
NC(=O)c1c(F)ccc(OCCCn2cnc3ccccc32)c1F	512
NC(=O)c1c(F)ccc(OCCCCn2cnc3cc([N+](=O)[O-])ccc32)c1F	256
NC(=O)c1c(F)ccc(OCCCCCCl)c1F	64

test system: Staphylococcus aureus; assay: Antibacterial activity against Staphylococcus aureus ATCC 29213 after 24 hrs by broth microdilution method; format: functional; conditions: ATCC 29213, 24 h; how it was run: as §2

SMILES	MIC [µg/mL]
CCOC(=O)COc1ccc(F)c(C(N)=O)c1F	256 (≈ 988 µM)
CC(C)Oc1ccc(F)c(C(N)=O)c1F	256 (≈ 1190 µM)
NC(=O)c1c(F)ccc(OCCCCl)c1F	32 (≈ 128 µM)
NC(=O)c1c(F)ccc(OCc2nc3cc([N+](=O)[O-])ccc3[nH]2)c1F	256 (≈ 735 µM)
NC(=O)c1c(F)ccc(OCCCCCCn2cnc3ccccc32)c1F	256 (≈ 686 µM)
NC(=O)c1c(F)ccc(OCCCn2cnc3ccccc32)c1F	512 (≈ 1550 µM)
NC(=O)c1c(F)ccc(OCCCCn2cnc3cc([N+](=O)[O-])ccc32)c1F	256 (≈ 656 µM)
NC(=O)c1c(F)ccc(OCCCCCCl)c1F	32 (≈ 115 µM)

test system: Bacillus subtilis; assay: Inhibition of FtsZ in Bacillus subtilis ATCC 9372 assessed as decrease in cell division by measuring cell morphology at 2048 to 4096 ug/ml after 5 hrs by phase-contrast light microscopy; conditions: not given

SMILES	inhibition
NC(=O)c1c(F)ccc(OCCCCn2cnc3cc([N+](=O)[O-])ccc32)c1F	inactive

test system: Streptococcus pyogenes; assay: Antibacterial activity against penicillin-susceptible Streptococcus pyogenes after 24 hrs by broth microdilution method; format: functional; conditions: not given; how it was run: as §2

SMILES	MIC [µg/mL]
CCOC(=O)COc1ccc(F)c(C(N)=O)c1F	> 128
CC(C)Oc1ccc(F)c(C(N)=O)c1F	> 128
NC(=O)c1c(F)ccc(OCCCCl)c1F	128 (≈ 513 µM)
NC(=O)c1c(F)ccc(OCc2nc3cc([N+](=O)[O-])ccc3[nH]2)c1F	1020 (≈ 2940 µM)
NC(=O)c1c(F)ccc(OCCCCCCn2cnc3ccccc32)c1F	512 (≈ 1370 µM)
NC(=O)c1c(F)ccc(OCCCn2cnc3ccccc32)c1F	1020 (≈ 3090 µM)
NC(=O)c1c(F)ccc(OCCCCn2cnc3cc([N+](=O)[O-])ccc32)c1F	256 (≈ 656 µM)
NC(=O)c1c(F)ccc(OCCCCCCl)c1F	64 (≈ 230 µM)

test system: Escherichia coli; assay: Antibacterial activity against Escherichia coli ATCC 25922 after 24 hrs by broth microdilution method; format: functional; conditions: ATCC 25922, 24 h; how it was run: as §2

SMILES	MIC [µg/mL]
CCOC(=O)COc1ccc(F)c(C(N)=O)c1F	128 (≈ 494 µM)
CC(C)Oc1ccc(F)c(C(N)=O)c1F	256 (≈ 1190 µM)
NC(=O)c1c(F)ccc(OCCCCl)c1F	128 (≈ 513 µM)
NC(=O)c1c(F)ccc(OCc2nc3cc([N+](=O)[O-])ccc3[nH]2)c1F	512 (≈ 1470 µM)
NC(=O)c1c(F)ccc(OCCCCCCn2cnc3ccccc32)c1F	512 (≈ 1370 µM)
NC(=O)c1c(F)ccc(OCCCn2cnc3ccccc32)c1F	512 (≈ 1550 µM)
NC(=O)c1c(F)ccc(OCCCCn2cnc3cc([N+](=O)[O-])ccc32)c1F	512 (≈ 1310 µM)
NC(=O)c1c(F)ccc(OCCCCCCl)c1F	128 (≈ 461 µM)

test system: Staphylococcus aureus; assay: Antibacterial activity against penicillin-resistant Staphylococcus aureus clinical isolate after 24 hrs by broth microdilution method; format: functional; conditions: not given

SMILES	MIC [µg/mL]
CCOC(=O)COc1ccc(F)c(C(N)=O)c1F	256 (≈ 988 µM)
CC(C)Oc1ccc(F)c(C(N)=O)c1F	256 (≈ 1190 µM)
NC(=O)c1c(F)ccc(OCCCCl)c1F	32 (≈ 128 µM)
NC(=O)c1c(F)ccc(OCc2nc3cc([N+](=O)[O-])ccc3[nH]2)c1F	512 (≈ 1470 µM)
NC(=O)c1c(F)ccc(OCCCCCCn2cnc3ccccc32)c1F	1020 (≈ 2740 µM)
NC(=O)c1c(F)ccc(OCCCn2cnc3ccccc32)c1F	1020 (≈ 3090 µM)
NC(=O)c1c(F)ccc(OCCCCn2cnc3cc([N+](=O)[O-])ccc32)c1F	512 (≈ 1310 µM)
NC(=O)c1c(F)ccc(OCCCCCCl)c1F	16 (≈ 57.6 µM)

test system: Staphylococcus aureus; assay: Antibacterial activity against Staphylococcus aureus ATCC 25923 after 24 hrs by broth microdilution method; format: functional; conditions: ATCC 25923, 24 h; how it was run: as §2

SMILES	MIC [µg/mL]
CCOC(=O)COc1ccc(F)c(C(N)=O)c1F	128 (≈ 494 µM)
CC(C)Oc1ccc(F)c(C(N)=O)c1F	256 (≈ 1190 µM)
NC(=O)c1c(F)ccc(OCCCCl)c1F	16 (≈ 64.1 µM)
NC(=O)c1c(F)ccc(OCc2nc3cc([N+](=O)[O-])ccc3[nH]2)c1F	512 (≈ 1470 µM)
NC(=O)c1c(F)ccc(OCCCCCCn2cnc3ccccc32)c1F	512 (≈ 1370 µM)
NC(=O)c1c(F)ccc(OCCCn2cnc3ccccc32)c1F	1020 (≈ 3090 µM)
NC(=O)c1c(F)ccc(OCCCCn2cnc3cc([N+](=O)[O-])ccc32)c1F	1020 (≈ 2620 µM)
NC(=O)c1c(F)ccc(OCCCCCCl)c1F	16 (≈ 57.6 µM)

target: T1, Cell division protein FtsZ (Staphylococcus aureus); assay: Inhibition of FtsZ in Staphylococcus aureus ATCC 25923 assessed as decrease in cell division by measuring cell morphology at 2048 to 4096 ug/ml after 5 hrs by phase-contrast light microscopy; conditions: not given

SMILES	inhibition
NC(=O)c1c(F)ccc(OCCCCn2cnc3cc([N+](=O)[O-])ccc32)c1F	inactive
